Assay results as given in the EternaBench riboswitch data.

System: MS2 coat protein
Test: apparent Kd, MS2 coat protein; higher = weaker binding; RNA-MaP array; FMN 200 µM where present
Method in brief: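 Green signal was scaled to red-channel RNA signal and control-cluster median Fmax, and the apparent Kd was taken as the median of filtered per-cluster binding-curve fits. The binding series used SNAP-549-labelled MS2 coat protein from 0.7 or 1.5 nM, doubling to 3 µM, on designs transcribed by stalled E. coli RNA polymerase on Illumina sequencing-chip clusters. Each series ran without and then with constant ligand in 100 mM Tris-HCl pH 7.5, 80 mM KCl, 4 mM MgCl2, BSA, DTT, yeast tRNA and Tween-20.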

[1] = designed as: OFF switch for flavin mononucleotide, no ligand
[2] = ligand present: flavin mononucleotide, designed as: OFF switch for flavin mononucleotide
[3] = designed as: ON switch for flavin mononucleotide, no ligand
[4] = ligand present: flavin mononucleotide, designed as: ON switch for flavin mononucleotide

CCAUAUAACUGAGGAUAUACUCACCACUAACAUGUAGAAGGCAGACAUGAGGAUCACCCAUGUGAUUUCUCAAUAUUAUACAUC
apparent Kd [1]: 901 nM | apparent Kd [2]: 658 nM

UGGUACAUGGGAGGAUAUGGGUUGAUAACAUGAGGAUCACCCAUGUUAAAUAUGCCUCAUGGCAACUAGAAGGCCCAUGUACCU
apparent Kd [3]: 463 nM | apparent Kd [4]: 95.1 nM

GCUGGACGAGGAUAUACAUUCGUGCUUCGGCACGUAAGAUCACAUGAGGAUCACCCAUGUAGAAGGUGUCCAGC
apparent Kd [1]: 42.1 nM | apparent Kd [2]: 200 nM

AUAGUAUAGCAAGGAUAUCGAUUUAGUUUGUUACGAGAAGGUGCUUUAGUUUAUACCUCUUGUUUACAUGAGGAUCACCCAUGU
apparent Kd [1]: 23.1 nM | apparent Kd [2]: 20.6 nM

AUUUAGUGCGAGAAGGCGUGGUCACAUGAGGAUCACCCAUGUCAGUACACGAGGAUAUCGAUCCGCUAUGUAAAUAUAUGCGGC
apparent Kd [3]: 78 nM | apparent Kd [4]: 7.51 nM

GAGAGCCGAGGAUAUACAUGAGGAUCACCCAUGUAAAAAAAAAAAAAAAAAAAAUCAUGUAGAAGGCGGCUUUC
apparent Kd [1]: 122 nM | apparent Kd [2]: 89.8 nM

UGAUAGGACAGAGGAUAUACGGCUAGGAGAUACUAGCCACUAUUCCUCACAUGAGGAUCACCCAUGUAGAAGGCUGUCCUAUCU
apparent Kd [1]: 16.4 nM | apparent Kd [2]: 119 nM

AAAAUACAUGAGGAUCACCCAUGUGAAAAUAUGGGAGGAUAUACCGAAAAAAAAAAAAAGGUAGAAGGCCCAAAAA
apparent Kd [3]: 22.5 nM | apparent Kd [4]: 32.5 nM

UUGAAUCGAAACAUGAGGAUCACCCAUGUGUCGUAGGUAGCAUAGGAUAUGUACAUACUGUUGGGAUAGAAGGAUGAUGAUGCU
apparent Kd [3]: 8.62 nM | apparent Kd [4]: 7.47 nM

CGGUGACGUGUAGGAUAUGGCGCUGGGUUUUGCCCAGAAGGACAUGAGGAUCACCCAUGUGGUAGAGGGCUGGCGGCCGCCCGU
apparent Kd [1]: 17.1 nM | apparent Kd [2]: 21.6 nM

AAAGCAACAUGAGGAUCACCCAUGUAGGAUAUCGCUAUUGUAAUCAUGAAACAUGAUUACAAUAGCGAGAAGGACAUAUGCUUU
apparent Kd [1]: 6.77 nM | apparent Kd [2]: 9.48 nM

UAUAUAUAGGCAGGAUAUACAUGUAUAUAUAAUAUAUUAUAUAAUAUAACAUGAGGAUCACCCAUGUAGAAGGGCCAUAAUAUA
apparent Kd [1]: 58.4 nM | apparent Kd [2]: 83.7 nM

ACAGAGGCUGACAUGAGGAUCACCCAUGUUAGAUUGUUAUGUCAGGAUAUUAUCUGGCAACCAGAUGAGAAGGGACCCUCUGUU
apparent Kd [3]: 21.5 nM | apparent Kd [4]: 7.68 nM

GGUUGUCAAAGACAACCAUAACGAACAUGAGGAUCACCCAUGUAGGAUAUGCUUCUCAAAGAGAAGCAGAAGGACAUGUGUCUU
apparent Kd [1]: 31.8 nM | apparent Kd [2]: 177 nM

GUCGGAAACGACAAAGUAGCAUAGGAGGAUAUUCAUCCUCACAUGAGGAUCACCCAUGUAAAUUGGGAGAAGGCCUAUGCUACA
apparent Kd [3]: 515 nM | apparent Kd [4]: 301 nM

AUUAUGUCAGGAUAUCAGUAGUAAAAAAAAAAAAUUACUACUGAGAAGGGACAUGAGGAUCACCCAUGUCAAAA
apparent Kd [1]: 23 nM | apparent Kd [2]: 30.6 nM

GUGCCUUGGGAGAAGGCAGUAUGCAAAGCAUUCUGAGGAUAUCCAUACCGGAAACGGACAUGAGGAUCACCCAUGUGGCACAAA
apparent Kd [3]: 18.5 nM | apparent Kd [4]: 7.52 nM

GUCGGAAACGACAAAAGUAGCAUACGAGAAGGCUGAUCCACGACAUGAGGAUCACCCAUGUACUUAGAGGAUAUUGGAUGCUAC
apparent Kd [3]: 110 nM | apparent Kd [4]: 26.1 nM

AUCAGCUCGUCAGGAUAUACGUCACUGCGUCAGCAGUGUGGUAUGAUCACAUGAGGAUCACCCAUGUAGAAGGGACGAGCUGAU
apparent Kd [1]: 8.62 nM | apparent Kd [2]: 132 nM

CUUUUGUGAGGAUAUUUGUAGUAAAUAAAUAAAAUUACUACUGAGAAGGCACAUGAGGAUCACCCAUGUUCCUC
apparent Kd [1]: 24.3 nM | apparent Kd [2]: 156 nM

UUAUGUGUUGUAGGAUAUCAUUAGAUUUGUAAUUUAAUUGUAAUUUACAUAUGAGAAGGACAUUUACAUGAGGAUCACCCAUGU
apparent Kd [1]: 12.5 nM | apparent Kd [2]: 9.6 nM

AUCGGCAACACCAUGGUGGAUCCUGAGGAUAUGAAAAGCUACAUGAGGAUCACCCAUGUCCCGCGUCAGAAGGCAGGUUUGAUC
apparent Kd [3]: 138 nM | apparent Kd [4]: 17 nM

UCCUUUAAUACAGGAUAUGUUAUUAUACAGUUGUUUGCUUAUUACUUUAUAACAGAAGGGUAGAACAUGAGGAUCACCCAUGUA
apparent Kd [3]: 76 nM | apparent Kd [4]: 50 nM

GGAUAGGACAGAGGAUAUACGUGCUAGAGAUACUAGCAAAAUUUCCUCACAUGAGGAUCACCCAUGUAGAAGGCUGUCCUAUAG
apparent Kd [1]: 16.7 nM | apparent Kd [2]: 432 nM

CGCAAUAUACAGAAGGAGUUAUUUAGAGGAUUACUAGGAUAUGUUCACAUGAGGAUCACCCAUGUCAUAUUGGGAUUUAUUGCG
apparent Kd [1]: 10 nM | apparent Kd [2]: 10.3 nM

CCGGCUUAGGAGGAUAUGGGAGUCGAUAGACACCCAGAAGGCCUAACAUGAGGAUCACCCAUGUGUCCUACCGG
apparent Kd [1]: 23.4 nM | apparent Kd [2]: 109 nM

UAUAUUUAUGUAGGAUAUGGUAUAUAAAAUAUACCAGAAGGACAUGAGGAUCACCCAUGUAUGAAAUUCCAUAAUAACCGUGUA
apparent Kd [1]: 11.1 nM | apparent Kd [2]: 12.2 nM

GCGUCAGAAUUAAUUGUGACAUACAGAAGGCAAUAGUUUAUUUCAGACAUGAGGAUCACCCAUGUUGAGGAUAUGUAUUUACUC
apparent Kd [1]: 8.92 nM | apparent Kd [2]: 7.82 nM
